Reference: ChEMBL document CHEMBL4823331, “Identification of gp120 Residue His105 as a Novel Target for HIV-1 Neutralization by Small-Molecule CD4-Mimics” (ACS Med Chem Lett, 2021)

Assays:
[1] = (§1) Inhibition of gp120 (Gln 105 residue) in HIV-1 JR-FL infected in dog Cf2Th-CD4/CCR5 cells assessed as inhibition of viral entry incubated for 30 mins prior to infection and further incubated for 48 to 72 hrs in presence of firefly D-luciferin free acid and ATP by single-round infection luciferase assay; type: cell-based; conditions: Human immunodeficiency virus 1, JR-FL
How it was run: (§2)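 Cf2Th canine cells expressing CD4 and CCR5 were infected with the named HIV-1 strain in the presence of compound. IC50 was taken as the concentration giving 50% inhibition of viral infection, reported as mean ± SD. Groups were compared by one-tailed unpaired t test (N = 3).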

[2] = as §1, with “(His” for “(Gln”, “BG505” for “JR-FL”; type: cell-based; conditions: Human immunodeficiency virus 1, BG505, Cf2Th-CD4/CCR5; how it was run: as §2

Row | IC50 [1] [µM] | IC50 [2] [µM] | SMILES
1 | 19.5 | > 300 | CNCc1ccc2c(c1)[C@H](NC(=O)C(=O)Nc1ccc(Cl)c(F)c1)[C@@H](CNC(=N)N)[C@@H]2CCC(O)CO (stereo not given in full)
2 | 8.29 | 130 | CNCc1ccc2c(c1)[C@@H](CCC(O)CO)[C@H](CNC(=N)N)[C@H]2NC(=O)C(=O)Nc1ccc(Cl)c(F)c1 (mixture of isomers)
3 | 9.22 | 106 | C=CCC[C@@H]1c2cc(CNC)ccc2[C@H](NC(=O)C(=O)Nc2ccc(Cl)c(F)c2)[C@H]1CNC(=N)N
4 | 32.5 | – | CCCC[C@@H]1c2cc(CNC)ccc2[C@H](NC(=O)C(=O)Nc2ccc(Cl)c(F)c2)[C@H]1CNC(=N)N
5 | 4.97 | 166 | CNCc1ccc2c(c1)[C@@H](CCC(=O)CO)[C@H](CNC(=N)N)[C@H]2NC(=O)C(=O)Nc1ccc(Cl)c(F)c1
6 | 16.2 | > 100 | C=CCC[C@@H]1c2ccc(CNC)cc2[C@H](NC(=O)C(=O)Nc2ccc(Cl)c(F)c2)[C@H]1CNC(=N)N
7 | 27.8 | – | CNCc1ccc2c(c1)[C@H](NC(=O)C(=O)Nc1ccc(Cl)c(F)c1)[C@@H](CNC(=N)N)[C@@H]2CC[C@H](O)CO
8 | 8.25 | 136 | CNCc1ccc2c(c1)[C@@H](CCCO)[C@H](CNC(=N)N)[C@H]2NC(=O)C(=O)Nc1ccc(Cl)c(F)c1
9 | 9.45 | 164 | CNCc1ccc2c(c1)[C@H](NC(=O)C(=O)Nc1ccc(Cl)c(F)c1)[C@@H](CNC(=N)N)[C@@H]2CCCO
10 | 17.7 | – | CNCc1ccc2c(c1)[C@@H](CC[C@H](O)CO)[C@H](CNC(=N)N)[C@H]2NC(=O)C(=O)Nc1ccc(Cl)c(F)c1
11 | 9 | 226 | CNCc1ccc2c(c1)C[C@H](CNC(=N)N)[C@H]2NC(=O)C(=O)Nc1ccc(Cl)c(F)c1
12 | 22 | – | CNCc1ccc2c(c1)[C@@H](CC[C@@H](O)CO)[C@H](CNC(=N)N)[C@H]2NC(=O)C(=O)Nc1ccc(Cl)c(F)c1
